In ChEMBL document CHEMBL1165966, “ppGpp analogues inhibit synthetase activity of Rel proteins from Gram-negative and Gram-positive bacteria” (Bioorg Med Chem, 2010):
Changes are numbered by the printed parent chain. Activity calls are given as the source filed them. The rule behind the calls is not given here.

How the values were obtained:
[1] = molecular target: T1, GTP pyrophosphokinase (Escherichia coli K-12) (UniProt P0AG20); assay: Inhibition of synthetic activity of Escherichia coli RelA assessed as inhibition of (p)ppGpp accumulation at 5 to 10 mM after 60 mins
T1 sequence (whole entry): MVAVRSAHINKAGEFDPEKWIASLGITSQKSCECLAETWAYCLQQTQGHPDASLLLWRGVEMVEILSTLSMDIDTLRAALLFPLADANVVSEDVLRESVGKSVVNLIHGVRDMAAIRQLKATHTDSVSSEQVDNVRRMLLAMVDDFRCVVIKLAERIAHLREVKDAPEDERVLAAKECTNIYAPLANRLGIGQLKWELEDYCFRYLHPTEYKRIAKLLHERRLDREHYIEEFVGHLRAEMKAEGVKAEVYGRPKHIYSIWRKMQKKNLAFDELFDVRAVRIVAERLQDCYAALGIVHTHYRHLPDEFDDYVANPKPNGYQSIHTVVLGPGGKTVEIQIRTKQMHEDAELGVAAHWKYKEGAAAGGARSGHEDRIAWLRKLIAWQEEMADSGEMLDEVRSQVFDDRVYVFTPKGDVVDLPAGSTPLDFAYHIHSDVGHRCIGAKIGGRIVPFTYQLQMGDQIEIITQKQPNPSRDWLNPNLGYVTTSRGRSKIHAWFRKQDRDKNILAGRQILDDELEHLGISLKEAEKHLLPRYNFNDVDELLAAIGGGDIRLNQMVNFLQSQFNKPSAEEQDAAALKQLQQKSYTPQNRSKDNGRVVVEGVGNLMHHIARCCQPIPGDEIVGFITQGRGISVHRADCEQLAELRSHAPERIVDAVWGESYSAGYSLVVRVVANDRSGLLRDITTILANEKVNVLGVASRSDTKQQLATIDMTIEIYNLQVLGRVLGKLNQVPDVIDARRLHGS

[2] = molecular target: T2, Bifunctional (p)ppGpp synthase/hydrolase RelA (Streptococcus dysgalactiae subsp. equisimilis) (UniProt Q54089); assay: Inhibition of synthetic activity of Streptococcus equisimilis RelA assessed as inhibition of (p)ppGpp accumulation at 5 to 10 mM after 5 mins
T2 sequence (whole entry): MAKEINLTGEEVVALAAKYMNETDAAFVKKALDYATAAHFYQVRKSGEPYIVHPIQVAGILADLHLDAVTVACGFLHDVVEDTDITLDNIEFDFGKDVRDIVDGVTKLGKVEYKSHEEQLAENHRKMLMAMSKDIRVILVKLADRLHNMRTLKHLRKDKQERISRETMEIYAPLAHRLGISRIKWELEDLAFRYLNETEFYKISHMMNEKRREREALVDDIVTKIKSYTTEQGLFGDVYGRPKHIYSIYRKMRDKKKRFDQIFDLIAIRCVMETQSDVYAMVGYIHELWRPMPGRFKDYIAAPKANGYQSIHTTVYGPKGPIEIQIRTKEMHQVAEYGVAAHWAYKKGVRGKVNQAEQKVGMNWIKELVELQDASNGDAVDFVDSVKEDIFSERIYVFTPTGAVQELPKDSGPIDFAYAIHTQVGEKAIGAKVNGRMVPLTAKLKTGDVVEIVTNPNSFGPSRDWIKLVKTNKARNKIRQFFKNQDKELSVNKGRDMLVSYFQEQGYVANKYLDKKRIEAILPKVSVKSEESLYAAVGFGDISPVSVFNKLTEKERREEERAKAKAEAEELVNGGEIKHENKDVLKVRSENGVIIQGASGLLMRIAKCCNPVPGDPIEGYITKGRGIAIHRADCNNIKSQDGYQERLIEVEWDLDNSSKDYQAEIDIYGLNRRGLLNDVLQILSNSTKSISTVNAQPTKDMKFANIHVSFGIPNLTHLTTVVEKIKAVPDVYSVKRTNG

[3] = test system: T3, GTP pyrophosphokinase (Escherichia coli K-12), P0AG20 [G251E]; assay: Inhibition of Escherichia coli RelA G251E mutant dissociation from ribosome at 1 to 10 mM after 4 hrs by chemiluminescence assay
T3 sequence (whole entry): T1 sequence (whole entry) with G251E
Outline: (§1)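 Ribosomes were isolated through a 40% sucrose cushion from E. coli grown in LB at 37 °C. RelA plus ribosomes and analogue at 1–10 mM were centrifuged 4 h at 32,000 rpm, 4 °C, and split into soluble and ribosomal fractions. Ribosomal fractions were run on 12% SDS-PAGE, blotted to PVDF and probed with anti-His antibody (1:10,000).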

[4] = molecular target: T2, Bifunctional (p)ppGpp synthase/hydrolase RelA (Streptococcus dysgalactiae subsp. equisimilis); assay: Inhibition of Streptococcus equisimilis RelA catalytic site at 5 mM in presence of increasing concentration of ATP
[5] = molecular target: T1, GTP pyrophosphokinase (Escherichia coli K-12); assay: Inhibition of Escherichia coli RelA catalytic site at 5 mM in presence of increasing concentration of GTP
Outline: (§2)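 The buffer was Tris–HCl pH 7.4 with DTT, MgCl2, KCl and (NH4)2SO4. Analogue was held at 5 mM while GTP or ATP was raised. Reactions ran 60 min at room temperature, were stopped with formic acid, and (p)ppGpp accumulation was the read-out.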

[6] = molecular target: T1, GTP pyrophosphokinase (Escherichia coli K-12); assay: Inhibition of Escherichia coli RelA dissociation from L11 mutated ribosome assessed as increase in bound protein at 1 to 10 mM after 4 hrs by chemiluminescence assay relative to control
Outline: as §1

[7] = molecular target: T1, GTP pyrophosphokinase (Escherichia coli K-12); assay: Inhibition of Escherichia coli RelA catalytic site at 5 mM in presence of increasing concentration of ATP
Outline: as §2

[8] = test system: Escherichia coli; assay: Inhibition of synthetic activity of Escherichia coli RelA C638F mutant at 1 to 10 mM
Outline: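 Analogue was added at 1, 5 or 10 mM in duplicate lanes. The buffer was Tris–HCl pH 7.4 containing DTT, MgCl2, KCl and (NH4)2SO4. Reactions ran at room temperature and were stopped with formic acid.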

[9] = molecular target: T1, GTP pyrophosphokinase (Escherichia coli K-12); assay: Inhibition of Escherichia coli RelA dissociation from ribosome assessed as increase in bound protein at 1 to 10 mM after 4 hrs by chemiluminescence assay relative to control
Outline: as §1

[10] = molecular target: T1, GTP pyrophosphokinase (Escherichia coli K-12); assay: Inhibition of synthetic activity of Escherichia coli RelA assessed as inhibition of (p)ppGpp accumulation at 0.1 to 0.5 mM after 60 mins
[11] = molecular target: T2, Bifunctional (p)ppGpp synthase/hydrolase RelA (Streptococcus dysgalactiae subsp. equisimilis); assay: Inhibition of synthetic activity of Streptococcus equisimilis RelA assessed as inhibition of (p)ppGpp accumulation at 0.5 mM after 5 mins
[12] = molecular target: T2, Bifunctional (p)ppGpp synthase/hydrolase RelA (Streptococcus dysgalactiae subsp. equisimilis); assay: Inhibition of Streptococcus equisimilis RelA catalytic site at 5 mM in presence of increasing concentration of GTP
[13] = molecular target: T1, GTP pyrophosphokinase (Escherichia coli K-12); assay: Inhibition of synthetic activity of Escherichia coli RelA assessed as inhibition of (p)ppGpp accumulation at > 1 mM after 60 mins

Row | SMILES | inhibition [1] | inhibition [2] | also measured
1 | Nc1nc2c(ncn2[C@@H]2O[C@H](COP(=O)(O)CP(=O)(O)O)[C@@H](OP(=O)(O)CP(=O)(O)O)[C@H]2O)c(=O)[nH]1 | Active | Active | 
2 | Nc1nc2c(ncn2[C@H]2C[C@H](OP(=O)(O)CP(=O)(O)O)[C@@H](CO)O2)c(=O)[nH]1 | Active | Active | 
3 | CC(C)C(=O)Nc1nc2c(ncn2[C@@H]2O[C@H](COP(=O)(O)CP(=O)(O)O)[C@@H](OP(=O)(O)CP(=O)(O)O)[C@H]2O)c(=O)[nH]1 | Active | Active | 
4 | Nc1nc2c(ncn2[C@H]2C[C@H](OP(=O)(O)CP(=O)(O)O)[C@@H](COP(=O)(O)CP(=O)(O)O)O2)c(=O)[nH]1 | Active | Active | inhibition [3]: inactive; inhibition [4]: Active; inhibition [5]: inactive; inhibition [6]: inactive; inhibition [7]: Active; inhibition [8]: Active; fold change (FC) [9]: 3; inhibition [10]: inactive; inhibition [11]: > 50%; inhibition [12]: inactive; inhibition [13]: > 50%
5 | CC1(C)O[C@@H]2[C@H](O1)[C@@H](COP(=O)(O)CP(=O)(O)O)O[C@H]2n1cnc2c(=O)[nH]c(N)nc21 | Active | Active | 
6 | Nc1nc2c(ncn2[C@@H]2O[C@H](COP(=O)(O)CP(=O)(O)O)[C@@H](O)[C@H]2O)c(=O)[nH]1 | Active | Active | 
7 | CC(C)C(=O)Nc1nc2c(ncn2[C@@H]2O[C@H](COP(=O)(O)CP(=O)(O)O)[C@@H](OP(=O)(O)CP(=O)(O)O)[C@H]2O[Si](C)(C)C(C)(C)C)c(=O)[nH]1 | Active | Active | 
